# From PubChem BioAssay
# HTRA1 inhibitor: inhibitors of human serine peptidase HTRA1. AID 504803. inhibition, % at 5.96 µM. hit rate 0.5% among 340,000. Q92743. recombinant HTRA1, FP-rhodamine activity-based probe, fluorescence polarization; in the data active means inhibition above about 36%;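 further: 0% = enzyme with DMSO and 100% = wells lacking enzyme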
# PME-1 inh: blocks human protein phosphatase methylesterase 1. Q9Y570. recombinant PME-1, FP-Rh probe fluorescence polarization. inhibition, % at 5.9 µM. hit rate 0.53% among 320,000;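 active means inhibition above the campaign mean of all compounds plus 3 SD, cut at about 26% in these data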;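 further: competitive labeling of PME-1 active site by serine hydrolase directed probe; 0% = PME-1 with DMSO and 100% = wells lacking PME-1 enzyme; inhibitors block probe labeling so polarization falls and inhibition rises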
# mABHD4 FP: inhibitors of mouse ABHD4. Q8VD66. purified mABHD4, FP-Rh probe fluorescence polarization. inhibition, % at 8.92 µM. hit rate 0.54% among 370,000. AID 720543;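 active means inhibition exceeding the mean over every tested compound plus 3 SD, cut at about 30% in these data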;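 further: 0% = plate median of compound wells and 100% = S159A mutant with DMSO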
# Target sequence (Q8VD66 whole entry, looked up): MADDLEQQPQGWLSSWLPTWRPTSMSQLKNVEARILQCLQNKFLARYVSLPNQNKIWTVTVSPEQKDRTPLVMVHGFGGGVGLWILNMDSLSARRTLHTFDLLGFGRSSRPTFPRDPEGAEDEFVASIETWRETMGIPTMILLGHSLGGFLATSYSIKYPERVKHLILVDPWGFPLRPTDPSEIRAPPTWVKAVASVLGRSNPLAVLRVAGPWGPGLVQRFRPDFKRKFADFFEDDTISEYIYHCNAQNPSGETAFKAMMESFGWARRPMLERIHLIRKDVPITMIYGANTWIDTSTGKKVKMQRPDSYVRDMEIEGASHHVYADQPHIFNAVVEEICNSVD
#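 Doses – 8.92 µM, single dose · Material – wild-type mouse ABHD4 protein · Replication – single well per compound (singlicate) · Measure – percent inhibition of probe binding, normalized to plate controls · Schedule – 45 min compound pre-incubation plus 60 min probe step, 25 °C · Detection – fluorescence polarization with parallel and perpendicular emission, 525/598 nm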
# TCR CD3 inh: human TCR-CD3 binding inhibition. TAMRA-labeled TCR probe fluorescence, biochemical. inhibition, % at 9.4 µM. hit rate 0.37% among 360,000; in the data active means inhibition above about 19%;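 further: recombinant mutant TCR 2C K166C tagged with TAMRA read by polarization; 0% = receptor in buffer alone and 100% = receptor with positive control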
# SIAE primary: inhibitors of human sialic acid acetylesterase SIAE. inhibition, % at 9.66 µM. hit rate 0.69% among 370,000. Q9HAT2. SIAE FP-Rh probe binding, fluorescence polarization;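 active means inhibition above a cutoff: mean of compounds within the control limits plus 3 SD of those, cut at about 17% in these data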;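 further: 0% = plate median of compound wells and 100% = probe without SIAE protein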
# Fam108B counter: Fam108B inhibition, counter-screen for RBBP9 inhibitors | recombinant Fam108B, FP-Rh probe fluorescence polarization | hit rate 0.33% among 300,000 | inhibition, % at 9.51 µM;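 active means inhibition above the screen mean inhibition plus 3 SD, computed separately per campaign, cut at about 18% in these data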;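 further: inhibitors lower polarization as less probe binds the enzyme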
# Fam108b confirm: Fam108b (mouse) hydrolase inhibition, confirmation assay; recombinant Fam108b, FP-Rh probe fluorescence polarization; hit rate 44% among 930; inhibition, % at 9.51 µM; shares compounds with Fam108B counter;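 active means inhibition above a limit from the primary screen, the mean over all compounds plus 3 SD, cut at about 19% in these data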;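 further: 0% = median of active Fam108b wells and 100% = catalytically dead S170A mutant; inhibitors free the probe so polarization falls as inhibition rises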
# Fam108b ABPP HTS: mouse ABHD17B inhibition | AID 588649 | hit rate 44% among 260 | inhibition, % at 20 µM | shares compounds with Fam108B counter | recombinant Fam108b, gel-based ABPP, fluorophosphonate probe; in the data active means inhibition above about 40%
# Active calls of the source: *; / = no result shown. Hits are enriched below; roughly 1.8% of the tested compounds scored in any of these assays.
SMILES,HTRA1 inhibitor,PME-1 inh,mABHD4 FP,TCR CD3 inh,SIAE primary,Fam108B counter,Fam108b confirm,others
O=C1NN(c2cccc(Br)c2)C(=O)/C1=C/c1ccc(-c2cc([N+](=O)[O-])ccc2O)o1,6,0,/,/,/,20*,-12,
NS(=O)(=O)c1ccc(N=Nc2c(-c3ccccc3)[nH]n(-c3nc(-c4ccccc4)cs3)c2=O)cc1,7,13,6,-2,6,33*,1,
Cc1ccc(C(=O)NCCCCNC(=O)c2ccc(C)o2)o1,-5,5,1,5,1,-3,/,
COc1ccc2ccccc2c1C=Nn1c(-c2n[nH]c3c2CCC3)n[nH]c1=S,/,/,-3,/,0,/,/,
Cn1c(=O)c(C#N)c(-c2ccc(F)cc2)c2cc(C(=O)c3cc(Cl)cc(Cl)c3O)cnc21,-11,63*,-24,0,-3,22*,22*,
COC(=O)[C@]12C[C@H](CC(=O)NCC34CC5CC(CC(C5)C3)C4)C(=O)N(Cc3ccco3)C1=C[C@H](C1CCCC1)O[C@@H]2C,/,/,3,/,0,/,/,
Cc1ccc([C@H]2C(C(=O)O)=CC[C@@H](c3ccc(Cl)cc3)N2S(=O)(=O)c2ccc(C)cc2)cc1,-41,/,1,-7,-11,/,/,
CN1Cc2nnn(Cc3ccccc3)c2-c2ccccc2S1(=O)=O,/,/,2,/,5,/,/,
C/C(=N\NC(=O)c1cc(O)cc(O)c1)c1ccc(NC(=O)Cc2ccccc2)cc1,23,2,28,41*,24*,27*,10,
CN(C)S(=O)(=O)c1cccc(NC(=O)c2c[nH]c3ccccc23)c1,-24,-15,-20,-5,-30,126*,-18,
Cc1cccc(/N=C/c2nc(-c3ccccc3Br)oc2O)n1,-10,4,4,3,1,27*,37*,
CC(C)C(C#CC1CC1)NCc1ccc2c(c1)OCO2 (configuration not stated),/,/,2,/,-2,/,/,
Cc1ccc(C)n1-c1cccc(C(=O)O)c1,/,-27,/,/,/,35*,43*,Fam108b ABPP HTS=0
CC(C)Oc1ccc(S(=O)(=O)N2CCCCC2)cc1NC(=O)CN1C(=O)NC(C)(c2ccccc2)C1=O (configuration not stated),-8,39*,-10,8,-6,1,/,
COc1ccc(NS(=O)(=O)c2cc(NC(=O)CCc3ccccc3)ccc2N2CCOCC2)cc1,-22,/,-7,-5,0,/,/,
CCn1c(SCC(=O)N(C)Cc2ccc(OC)c(F)c2)nc2cc(S(N)(=O)=O)ccc21,4,-2,-6,3,6,-2,/,
O=C(NCc1ccc(Br)cc1)OC1CC2CC1[C@H]1CCCCN1C2=O (some centres not stated),/,/,6,1,-7,/,/,
COc1ccc(-c2sc3ccccc3c2-c2ccc(OCCN(C)C)cc2)cc1,-7,/,22,7,14,/,/,
O=C(Nc1ccc(-c2csc(Nc3ccc(Cl)cc3)n2)cc1)c1cccc(C(F)(F)F)c1,/,26*,10,1,15,50*,68*,Fam108b ABPP HTS=95*
Cc1nonc1C(=O)N/N=C/c1ccc(O)c(O)c1,23,-7,13,7,9,-3,/,
Cc1ccc(C2CCC3(CCC(=O)N3CCO)CC2)cc1 (configuration not stated),/,/,0,/,0,/,/,
N#Cc1c(NC(=O)c2ccc(Br)o2)n(-c2ccccc2)c2nc3ccccc3nc12,6,17,3,-1,-15,33*,34*,Fam108b ABPP HTS=0
CCN(CC)c1ccc(/C=C(\C#N)C(=O)c2ccc(Br)cc2)cc1,-17,15,-52,-19,-48,61*,54*,Fam108b ABPP HTS=0
COc1ccc(-c2oc(NC(=O)CCl)c(C#N)c2-c2ccc(OC)cc2)cc1,-1,42*,-10,-2,9,22*,34*,Fam108b ABPP HTS=20
O=c1/c(=C/c2ccc(O)c([N+](=O)[O-])c2)sc2nc3ccccc3n12,/,/,5,2,-18,/,/,
SMILES,HTRA1 inhibitor,PME-1 inh,mABHD4 FP,TCR CD3 inh,SIAE primary,Fam108B counter,Fam108b confirm,others
O=c1cnnc(NCc2ccccc2)[nH]1,5,-5,3,3,3,22*,2,
Cc1ccc(C)c(NC(=O)COC(=O)c2cccc3c2C(=O)c2ccccc2C3=O)c1,2,89*,-1,10,2,4,/,
COc1cccc(C=NNC(=O)c2[nH]c(C)c(C(=O)NN=Cc3cccc(OC)c3O)c2C)c1O,/,/,/,/,/,/,/,Fam108b ABPP HTS=95*
COC(=O)c1sc(NC(=S)NNC(=O)c2c(Br)c(C)nn2C)c(C(=O)OC)c1C,2,25,8,-4,-8,26*,24*,
COc1cc(C2C(C#N)=C(N)OC3=C2C(=O)CCC3)c([N+](=O)[O-])cc1OC (configuration not stated),5,-28,23,2,2,19*,/,
Cc1coc2c1C(=O)C(=O)c1c-2ccc2c(C)cccc12,40*,8,/,/,/,19*,15,
COc1cccc(C2C3=C(Nc4[nH]n(-c5ccccc5)c(=O)c42)c2ccccc2C3=O)c1 (configuration not stated),/,28*,/,/,/,24*,31*,
CCCOc1ccc(C2C3=C(Nc4nc(N)[nH]c(=O)c42)c2ccccc2C3=O)cc1 (configuration not stated),1,13,-2,-5,11,23*,19*,
O=C(O)c1cccc(N/N=C/c2cccc3ccccc23)c1,2,12,10,8,4,0,/,
Cc1c(C(=O)N2CCN(c3ncccn3)CC2)oc2ccc(Cl)cc12,-7,5,-5,3,0,/,/,
CCCC#CCN1CCN(C23CC4CC(CC(C4)C2)C3)CC1,5,4,-1,2,2,18*,0,
CCOc1cc(-c2cc(-c3ccc(N)cc3)nc(N)c2C#N)ccc1O,32,41*,10,2,2,14,/,
CC(C)Cn1c(N)c(C(=O)CSc2nnc(-c3ccco3)n2C)c(=O)n(C)c1=O,3,-5,1,5,-7,/,/,
NC1=[N+](Cc2ccccc2)C[C@H]2C(=C3CCCC[C@H]3n3c(=O)n(-c4ccccc4)c(=O)n32)N1,/,/,2,/,0,/,/,
CN(C)c1ccc(N=Nc2ccc3ncccc3c2)cc1,13,/,7,4,-1,/,/,
COC(=O)C1CN(Cc2ccccc2)CCS(=O)(=O)N1Cc1cn(Cc2ccccc2)nn1 (configuration not stated),/,/,7,/,3,/,/,
C/C(=N/NC(=O)c1ccc(-c2ccccc2)cc1)c1cc(O)cc(O)c1,-7,/,-2,-3,-1,/,/,
COC(=O)c1[nH]c2c(c1C(=O)OC)CCc1ccccc1-2,-8,3,4,3,-2,3,/,
CCN(CC)C(=O)CSc1ncnc2sccc12,2,-10,10,10,3,1,/,
C=CCN1C[C@@H](COCc2ccccc2)Oc2cc(F)ccc2S1(=O)=O,/,/,3,/,2,/,/,
